Assay results taken from ChEMBL document CHEMBL1687900, “Potent farnesyltransferase inhibitors with 1,4-diazepane scaffolds as novel destabilizing microtubule agents in hormone-resistant prostate cancer” (J Med Chem, 2011).
Calls of active or inactive are those of the source. The calls are words filed in the database; no cut-off is given here.

What was measured:
DU-145 [1] = test: Anticancer activity against hormone-resistant human DU145 cells assessed as cell proliferation after 72 hrs by MTT assay; type: functional, cell-based; details: DU-145, 72 h
Summary of the method: (§1)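 DU145 or PC3 cells (RPMI 1640, 10% FBS, 2 mM glutamine, 37 °C, 5% CO2) seeded at (1.6-1.8) 10^4 per well. After 72 h they were serum-deprived, and next day treated with various compound concentrations for 72 h. Viability was read by MTT (4 mg/mL, 4 h), SDS/HCl lysis and absorbance at 570 nm. Values come from at least three independent determinations.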

PC-3 [2] = test: Anticancer activity against hormone-resistant human PC3 cells assessed as cell proliferation after 72 hrs by MTT assay; type: functional, cell-based; details: PC-3, 72 h; summary of the method: as §1
[3] = Inhibition of FTase
Summary of the method: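 Partially purified recombinant yeast FTase (2.2 mg/mL stock) and dansyl-GCVLS peptide (2 μM solution) were used with inhibitor in DMSO. Buffer was 50 mM Tris/HCl pH 7.5, 5.5 mM DTT, 10 mM MgCl2, 10 μM ZnCl2 and 0.08% CHAPS. Reaction was started with 10 μM FPP solution (1:10 addition). Fluorescence (ex 340 / em 486 nm) was followed 15 min at 30 °C. Values are the mean of three determinations.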

PC-3 [4] = test: Anticancer activity against human PC3 cells xenografted mouse assessed as suppression of tumor at 30 mg/kg; type: functional
DU-145 [5] = test: Anticancer activity against human DU145 cells xenografted mouse assessed as suppression of tumor at 30 mg/kg; type: functional
PC-3 [6] = test: Induction of disorganization of tubulin in human PC3 cells assessed as microtubule bundles at 75 uM after 24 hrs by immunofluorescence microscopy; type: functional, cell-based
Summary of the method: (§2)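 PC3 cells were grown on poly-D-lysine coverslips overnight, synchronized, then exposed 24 h to compound or DMSO. They were fixed in 4% paraformaldehyde, permeabilized with 0.5% Triton X-100, and blocked 45 min in 5% BSA. Staining used Alexa 488 anti-α-tubulin (1/100). Microtubule network was examined by fluorescence microscopy.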

PC-3 [7] = test: Anticancer activity against hormone-resistant human PC3 cells assessed as cell proliferation at 100 uM after 72 hrs by MTT assay; type: functional; details: PC-3, 72 h
DU-145 [8] = test: Anticancer activity against hormone-resistant human DU145 cells assessed as cell proliferation at 100 uM after 72 hrs by MTT assay; type: functional; details: DU-145, 72 h
[9] = Apparent permeability across human Caco2 cells; type: ADME, cell-based; details: Caco-2
PC-3 [10] = test: Induction of disorganization of tubulin in human PC3 cells assessed as microtubule bundles at 21 uM by immunofluorescence microscopy; type: functional, cell-based; summary of the method: as §2
Liver microsomes = test: Metabolic stability of the compound in human liver microsome assessed as compound remaining; type: ADME
Summary of the method: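 Metabolic stability was tested in human liver microsomes, expressed as percentage of parent compound remaining at assay end.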

PC-3 [11] = test: Induction of disorganization of tubulin in human PC3 cells assessed as decrease in microtubulin mass at 18 uM by immunofluorescence microscopy; type: functional, cell-based; summary of the method: as §2
PC-3 [12] = test: Induction of disorganization of tubulin in human PC3 cells assessed as microtubule bundles at 18 uM by immunofluorescence microscopy; type: functional, cell-based; summary of the method: as §2
PC-3 [13] = test: Induction of disorganization of tubulin in human PC3 cells assessed as microtubule bundles at 32 uM by immunofluorescence microscopy; type: functional, cell-based; summary of the method: as §2
PC-3 [14] = test: Induction of disorganization of tubulin in human PC3 cells assessed as decrease in microtubulin mass at 32 uM by immunofluorescence microscopy; type: functional, cell-based; summary of the method: as §2

IC50 (DU-145 [1]) [µM]	IC50 (PC-3 [2]) [µM]	IC50 [3] [µM]	SMILES	inhibition at 100 µM (PC-3 [7]) [%]	inhibition at 100 µM (DU-145 [8]) [%]	other results
78	75	0.027	CC[C@H](C)[C@@H](CO[C@@H](Cc1ccccc1)C(=O)N[C@@H](CCS(C)(=O)=O)C(=O)OC(C)C)NC[C@@H](N)CS	–	–	inhibition in vivo at 30 mg/kg (PC-3 [4]): 87%; inhibition in vivo at 30 mg/kg (DU-145 [5]): 85%; Activity (PC-3 [6]): Active
–	–	0.015	Cc1cccc(C(=O)N2CCCN(Cc3cncn3Cc3ccc(C#N)cc3)CC2)c1	0	34	–
–	–	0.069	N#Cc1ccc(Cn2cncc2CN2CCCN(C(=O)c3ccc(F)cc3)CC2)cc1	40	27	–
48	77	0.018	N#Cc1ccc(Cn2cncc2CN2CCN(C(=O)c3cccc4ccccc34)CCC2c2ccccc2)cc1 (configuration not stated)	–	–	–
45	26	0.041	N#Cc1ccc(Cn2cncc2CN2CCCN(C(=O)c3ccc(Cl)cc3Cl)CC2)cc1	–	–	–
47	50	0.057	N#Cc1ccc(Cn2cncc2CN2CCC(c3ccccc3)N(C(=O)c3ccccc3-c3ccccc3)CC2)cc1 (configuration not stated)	–	–	–
–	–	0.205	CC(C)CC(=O)N1CCCN(Cc2cncn2Cc2ccc(C#N)cc2)CC1	13	18	–
100	70	0.025	N#Cc1ccc(Cn2cncc2CN2CCCN(C(=O)c3ccccc3Cl)CC2)cc1	–	–	–
–	–	0.008	N#Cc1ccc(Cn2cncc2CN2CCCN(C(=O)c3ccccc3)CC2)cc1	22	24	–
–	76	0.382	N#Cc1ccc(Cn2cncc2CN2CCC(c3ccccc3)N(C(=O)c3ccc(Cl)cc3Cl)CC2)cc1 (configuration not stated)	–	31	–
54	50	0.06	N#Cc1ccc(Cn2cncc2CN2CCC(c3ccccc3)N(C(=O)c3cccc4ccccc34)CC2)cc1 (configuration not stated)	–	–	–
29	18	0.007	N#Cc1ccc(Cn2cncc2CN2CCN(C(=O)C3CCCCC3)CCC2c2ccccc2)cc1 (configuration not stated)	–	–	Activity (PC-3 [11]): Active; Papp [9]: 25.1 ×10⁻⁶ cm/s; Activity (PC-3 [12]): Active; Stability (Liver microsomes): 2%
43	39	0.026	N#Cc1ccc(Cn2cncc2CN2CCCN(C(=O)c3ccccc3-c3ccccc3)CC2)cc1	–	–	–
44	65	0.039	N#Cc1ccc(Cn2cncc2CN2CCCN(C(=O)c3cccc4ccccc34)CC2)cc1	–	–	–
73	33	0.009	N#Cc1ccc(Cn2cncc2CN2CCN(C(=O)c3ccccc3)CCC2c2ccccc2)cc1 (configuration not stated)	–	–	–

The next lines start with the compound.

SMILES	IC50 (DU-145 [1]) [µM]	IC50 (PC-3 [2]) [µM]	IC50 [3] [µM]	inhibition at 100 µM (PC-3 [7]) [%]	inhibition at 100 µM (DU-145 [8]) [%]	other results
N#Cc1ccc(Cn2cncc2CN2CCC(c3ccccc3)N(C(=O)C34CC5CC(CC(C5)C3)C4)CC2)cc1 (configuration not stated)	42	41	0.017	–	–	–
N#Cc1ccc(Cn2cncc2CN2CCCN(C(=O)c3ccc4ccccc4c3)CC2)cc1	52	47	0.035	–	–	–
N#Cc1ccc(Cn2cncc2CN2CCC(c3ccccc3)N(C(=O)C3CCCCC3)CC2)cc1 (configuration not stated)	–	–	0.503	5	–	–
N#Cc1ccc(Cn2cncc2CN2CCN(C(=O)c3ccc(Cl)cc3Cl)CCC2c2ccccc2)cc1 (configuration not stated)	44	38	0.021	–	–	–
N#Cc1ccc(Cn2cncc2CN2CCCN(C(=O)c3ccsc3)CC2)cc1	–	–	0.042	4	3	–
N#Cc1ccc(Cn2cncc2CN2CCCN(C(=O)c3ccncc3)CC2)cc1	–	–	0.142	12	6	–
N#Cc1ccc(Cn2cncc2CN2CCCN(C(=O)C34CC5CC(CC(C5)C3)C4)CC2)cc1	44	21	0.005	–	–	Papp [9]: 28.8 ×10⁻⁶ cm/s; Activity (PC-3 [10]): Active; Stability (Liver microsomes): 1%
COc1cccc(C(=O)N2CCCN(Cc3cncn3Cc3ccc(C#N)cc3)CC2)c1OC	–	80	0.043	–	44	–
N#Cc1ccc(Cn2cncc2CN2CCCN(C(=O)Cc3cccc4ccccc34)CC2)cc1	93	–	0.013	40	–	–
N#Cc1ccc(Cn2cncc2CN2CCCN(C(=O)c3ccc(-c4ccccc4)cc3)CC2)cc1	47	50	0.153	–	–	–
N#Cc1ccc(Cn2cncc2CN2CCCN(C(=O)c3ccccc3F)CC2)cc1	–	–	0.14	2	7	–
N#Cc1ccc(Cn2cncc2CN2CCCN(C(=O)c3cccc(-c4ccccc4)c3)CC2)cc1	42	44	0.043	–	–	–
N#Cc1ccc(Cn2cncc2CN2CCN(C(=O)c3ccccc3-c3ccccc3)CCC2c2ccccc2)cc1 (configuration not stated)	35	50	0.017	–	–	–
CC(C)NCC(O)COc1cccc2ccccc12 (configuration not stated) [PROPRANOLOL]	–	–	–	–	–	Papp [9]: 41.1 ×10⁻⁶ cm/s
N#Cc1ccc(Cn2cncc2CN2CCCN(C(=O)c3ccccc3Br)CC2)cc1	–	–	0.064	15	17	–
N#Cc1ccc(Cn2cncc2CN2CCN(C(=O)C34CC5CC(CC(C5)C3)C4)CCC2c2ccccc2)cc1 (configuration not stated)	32	32	0.006	–	–	Activity (PC-3 [13]): Active; Activity (PC-3 [14]): Active; Papp [9]: 3.6 ×10⁻⁶ cm/s; Stability (Liver microsomes): 3%
CNC(=C[N+](=O)[O-])NCCSCc1ccc(CN(C)C)o1 [RANITIDINE]	–	–	–	–	–	Papp [9]: 0.7 ×10⁻⁶ cm/s
N#Cc1ccc(Cn2cncc2CN2CCCN(C(=O)C3CCCCC3)CC2)cc1	–	–	0.024	20	23	–
CC(CCc1ccccc1)NCC(O)c1ccc(O)c(C(N)=O)c1 (configuration not stated) [LABETALOL]	–	–	–	–	–	Papp [9]: 7.3 ×10⁻⁶ cm/s
N#Cc1ccc(Cn2cncc2CN2CCC(c3ccccc3)N(C(=O)c3ccccc3)CC2)cc1 (configuration not stated)	75	80	0.079	–	–	–
